Compound activity deposited in PubChem by several laboratories.
Hits are enriched below; roughly 1.8% of the tested compounds scored in any of these assays.
iPSC survival up: enhancers of single-cell hiPSC survival, primary screen, ATPlite luminescence | 100% = ROCK inhibitor wells, 0% = DMSO | survival enhancement, % at 20 µM | hit rate 0.044% among 360,000 | AID 602274, 2012; in the data active = survival enhancement above about 18%;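 note: cells exposed to compounds for 16 hours before the ATP read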
SKN-1 inh: suppressors of acrylamide-induced Pgst-4::GFP reporter in worms, primary screen, SKN-1 inhibitor project, whole organism, uHTS, GFP/RFP fluorescence ratio, strain VP596 | C. elegans VP596 Pgst-4::GFP/RFP ratio, 24 h | inhibition, % at 21.8 µM | hit rate 0.49% among 360,000;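 active = interference check ratio from 0.5 to 1.5 plus GFP to RFP signal ratio inhibition reaching or exceeding a fixed threshold, cut at about 30% in these data, passing the limit was not always enough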
MT1-MMP act inh: blockers of MT1-MMP proenzyme processing, primary screen, HT1080 RFP-PRO-GFP cells, GFP/RFP fluorescence; Matrix metalloproteinase-14 (Homo sapiens), P50281; GFP/RFP ratio fluorescence, overnight; percent of plate control window, DMSO zero; GFP/RFP ratio change, % at 20 µM; hit rate 0.061% among 360,000; AID 651647, 2012;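 active = GFP/RFP ratio change of at least 30% with cell ATP level not reduced by more than half and red fluorescence within 50% of control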
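Test system: HT1080 RFP-PRO-GFP cells; Benchmarks: DMSO and RFP-L50D-GFP cell wells; Timing: cells overnight before dosing, compound overnight, 37 °C, 5% CO2; Compound: one 20 µM compound dose with 1% DMSO; Read-out: GFP/RFP fluorescence ratio.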
rRNA inh HTS: reduced GFP signal of wild-type E. coli, primary screen, bacterial rRNA inhibitor project, GFP/RFP fluorescence, OD600, single point | hit rate 1.6% among 350,000 | E. coli WT GFP vs humanized-ribosome RFP mutants, 24 h; hits give low values; DMSO median 0, no signal -100 | GFP signal change (wild-type ribosome), % (test concentration not listed);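 active = significant combined selectivity score with lowered wild-type GFP, culture density cut under 30%, mutant RFP and density less affected; inactive = any of these conditions unmet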
DAGLB inhibitor: DAGLB lipase inhibitors, primary screen, biochemical, fluorescence, HTS; Diacylglycerol lipase-beta (Homo sapiens), Q8NCG7; HEK293T DAGLB membrane lysate, EnzChek fluorogenic substrate; inhibition, % at 5.17 µM; hit rate 0.059% among 340,000; in the data active = inhibition above about 34%;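 note: 0% = enzyme with vehicle and 100% = wells lacking enzyme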
Target sequence (Q8NCG7 whole entry, looked up): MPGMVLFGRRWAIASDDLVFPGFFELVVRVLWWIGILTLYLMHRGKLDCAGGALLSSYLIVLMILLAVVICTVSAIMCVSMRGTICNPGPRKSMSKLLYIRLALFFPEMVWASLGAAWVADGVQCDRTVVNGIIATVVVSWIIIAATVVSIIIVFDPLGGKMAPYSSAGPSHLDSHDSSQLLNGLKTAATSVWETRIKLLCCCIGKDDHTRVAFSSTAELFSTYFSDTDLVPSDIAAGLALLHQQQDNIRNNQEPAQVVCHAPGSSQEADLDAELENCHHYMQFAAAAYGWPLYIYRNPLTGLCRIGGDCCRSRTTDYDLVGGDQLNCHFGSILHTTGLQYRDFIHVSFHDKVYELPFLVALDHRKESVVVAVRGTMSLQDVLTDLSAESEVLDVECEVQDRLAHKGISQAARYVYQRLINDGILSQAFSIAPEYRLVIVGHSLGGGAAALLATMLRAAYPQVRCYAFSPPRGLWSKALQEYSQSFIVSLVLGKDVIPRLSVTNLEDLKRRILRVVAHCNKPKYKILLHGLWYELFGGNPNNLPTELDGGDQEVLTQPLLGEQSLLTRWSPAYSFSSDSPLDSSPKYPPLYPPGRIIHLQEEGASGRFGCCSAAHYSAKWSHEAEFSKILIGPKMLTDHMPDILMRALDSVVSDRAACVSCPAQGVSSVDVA
Cneo AK release: Cryptococcus neoformans cell lysis inducers, primary screen, AK release luminescence, single concentration | hit rate 0.2% among 360,000 | C. neoformans lysis, adenylate kinase release luminescence, 4 h; normalised: neutral wells 0, clomiphene wells 100 | lysis activity, % at 15 µM;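 active = mean lysis activity across replicates of at least 80%, whatever share of replicates individually reach that level; inactive = mean lysis activity below 80%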
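Material – log-phase Cryptococcus neoformans yeast cells · Input – 5 × 10^6 yeast cells/mL · Medium – fresh YPD growth medium · Doses – single compound concentration per well · Timing – static 4 h at 37 °C with compound, 1 h detection · Detection – adenylate kinase release luminescence · Read-out – signal increase indicating cell lysis · Control set – Clomiphene as positive lysis control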
AID977621: growth inhibition of wild-type GFP E. coli, dose response, H69 mutant RFP, cherry-pick; AID 977621, 2014; 1,900 tested, under 10 active; activity change, negative = inhibition at 50 µM; shares compounds with rRNA inh HTS; E. coli wild-type GFP strain growth, fluorescence, 24 h;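 active = Wild-type ribosome reporter drop at least double the humanized mutant ribosome reporter drop, growth loss under a set limit; inconclusive = no clear call, values can overlap the other calls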;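 note: wild-type GFP and H69 mutant RFP strains grown together 50/50 in each well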
AID977628: E. coli growth inhibition, wild-type GFP versus h24 humanized RFP strain, dose response, h24 mutant RFP vs wild-type GFP, cherry-pick. 1,900 tested, under 10 active. activity change, negative = inhibition at 50 µM. shares compounds with rRNA inh HTS. AID 977628, 2014. E. coli WT GFP strain growth, fluorescence, 24 h;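 active = compound lowering the normal-ribosome reporter at least twice as much as the humanized-ribosome reporter, growth loss under a set limit; inconclusive = no clear call, values can overlap the other calls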;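 note: wild-type GFP and h24 humanized RFP strains co-cultured 1 to 1 per well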
Active calls of the source: *; ? = inconclusive; · = not tested or not shown.

SMILES	iPSC survival up	SKN-1 inh	MT1-MMP act inh	rRNA inh HTS	DAGLB inhibitor	Cneo AK release	AID977621	AID977628
Cc1c(-c2cccc(Cl)c2)nc2ccccc2c1C(=O)N1CCC2(CC1)OCCO2	-0.3	-6.2	-2.7	-23.1*	0.5	-0.8	·	?
Nc1c(C(=O)NCCN2CCOCC2)c2nc3ccccc3nc2n1Cc1ccccc1	-0.5	10.6	-0.2	-35.8*	0.1	-10.8	·	?
O=C(c1cc(-c2ccccc2)nc2ccccc12)N1CCC2(CC1)OCCO2	-2.2	-14.2	-4.6	-7.8	-0.7	-6.5	·	·
Cc1nc2ccccc2c(=O)n1-c1ccc(Br)cn1	0.1	5.8	4.8	5.6	·	0.6	·	·
c1ccc(Nc2ccc3ccccc3c2)cc1	3.1	28.9	-0.3	-24.3*	-1.0	-4.5	1.9	-2.19
CN1CCC(c2c[nH]c3ccccc23)C1 (centres undefined)	-0.1	5.5	0.4	-22.6*	-4.1	·	-7.42	?
C[C@@H]1CN([C@@H](C)CO)C(=O)c2c(c3ccccc3n2C)-c2ccccc2CO[C@@H]1CN(C)C(=O)Oc1ccccc1	·	·	·	-0.2	·	·	·	·
C/C=C/c1ccc(C2[C@@H]3CN(Cc4cocn4)C[C@H]2N3)cc1 (some centres undefined)	·	·	·	3.7	·	·	·	·
CCC(=O)N1[C@@H]2c3ccc(-c4ccc(F)cc4)c(=O)n3C[C@H]1[C@H](CO)[C@H]2C(=O)OC	·	·	·	1.2	·	-1.1	·	·
C[C@]12CCC(=O)C[C@H]1CC[C@@H]1[C@@H]2CC[C@]2(C)C(=O)CC[C@@H]12	-1.9	11.9	-1.6	-27.0*	-1.0	-3.3	·	?
COc1ccc(C2CN(C)CC2C(=O)c2ccc(C)cc2)cc1Cl (centres undefined)	-0.3	8.5	-10.8	-27.8*	-0.5	·	?	?
